Assay results reported in publication PMC10772668 (Clinical and Translational Science, 2023).

What was measured:
[1] = Safety, TEAEs, PK‐CSF; format: in vivo, human; conditions: for ALT increase (AESI), one participant: PK‐CSF 10 mg
Outline: (§1)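 Safety population: all participants exposed to study drug, followed from first dose to the end‑of‑study visit. Assessments covered physical and neurological exams, AEs, SAEs and AESIs (seizure, ALT ≥2×ULN, QTc ≥500 ms, pregnancy, overdose). Lab, vital‑sign and 12‑lead/Holter ECG abnormalities were also recorded. Coding used MedDRA 23.1 (part 1) or 24.0 (part 2), with severity graded 1–4 per FDA guidance. Counts were summarised per dose group, with placebo pooled.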

[2] = molecular target: T1, RIPK1 (Homo sapiens, UniProt Q13546); experiment: pS166‐RIPK1 inhibition in PBMC lysates, MAD; format: in vivo; conditions: MAD all dose groups
T1 sequence (Q13546 1-671): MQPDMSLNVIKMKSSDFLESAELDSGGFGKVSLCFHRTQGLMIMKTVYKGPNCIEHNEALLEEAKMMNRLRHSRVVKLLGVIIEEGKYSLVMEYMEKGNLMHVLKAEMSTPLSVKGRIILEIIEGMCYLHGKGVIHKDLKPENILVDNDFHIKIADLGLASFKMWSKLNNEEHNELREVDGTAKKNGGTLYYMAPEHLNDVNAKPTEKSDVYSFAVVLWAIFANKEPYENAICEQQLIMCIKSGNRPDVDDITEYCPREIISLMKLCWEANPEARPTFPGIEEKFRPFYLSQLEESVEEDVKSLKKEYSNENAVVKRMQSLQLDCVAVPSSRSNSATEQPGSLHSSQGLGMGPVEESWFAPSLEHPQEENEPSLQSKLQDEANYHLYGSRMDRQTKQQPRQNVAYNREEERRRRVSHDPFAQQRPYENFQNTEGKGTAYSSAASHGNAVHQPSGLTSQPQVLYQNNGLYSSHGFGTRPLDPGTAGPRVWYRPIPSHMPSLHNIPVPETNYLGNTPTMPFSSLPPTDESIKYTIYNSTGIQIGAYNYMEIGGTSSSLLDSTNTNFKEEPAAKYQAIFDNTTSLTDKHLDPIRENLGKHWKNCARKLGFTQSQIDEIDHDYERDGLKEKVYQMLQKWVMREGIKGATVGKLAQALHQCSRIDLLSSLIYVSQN
Outline: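 Blood was drawn predose on day −1 or 1, on day 7, on day 14 predose and 1, 3, 5 and 8 h postdose, and once on days 15 and 16. Subjects received 14‑day oral q.d./b.i.d. dosing or placebo. PBMCs were isolated and pS166‑RIPK1 measured in lysates. Percent change from baseline was summarised as median (Q1–Q3) per dose group and time.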

[3] = Plasma PK, MAD; format: in vivo, human; conditions: for half-life: T 1/2z; for Tmax: T max, median (range)
Outline: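 Oral capsules were given for 14 days (q.d. or b.i.d.) after an overnight fast of ≥8 h, with 2 h fasting post‑dose. Plasma was sampled predose and at 10–11 postdose times on days 1 and 14, predose on days 2, 3, 5, 7 and 11, and once on days 15–17. Quantification was by HPLC‑MS (LLOQ 1 ng/mL). AUCtau used tau 12 h (b.i.d.) or 24 h (q.d.). Accumulation was assessed by a linear model on log ratio and steady state by a nonlinear model on Ctrough.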

[4] = Overall safety and tolerability, all study parts; format: in vivo, human
Outline: as §1

[5] = Plasma PK, SAD; format: in vivo, human; conditions: for CL/F, geometric mean (%CV): fasting
Outline: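 Healthy adults received a single fasted oral capsule dose (10–40 mg) or placebo; fasting was overnight ≥8 h and 2 h post‑dose. Plasma was sampled predose, at 10 postdose times on day 1 and once each on days 2 and 3, and quantified by HPLC‑MS (LLOQ 1 ng/mL). Cmax, Tmax, AUClast, AUC, t1/2z, CL/F and Vz/F were computed. Dose proportionality was tested with a linear model.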

[6] = molecular target: T1, RIPK1; experiment: pS166‐RIPK1 inhibition in PBMC lysates, SAD; format: in vivo; conditions: SAD all dose groups, from 1 h to at least 5 h postdose
Outline: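 After a single fasted oral dose or placebo, blood was collected predose, at 1, 3, 5 and 8 h on day 1, and at 24 h. PBMCs were isolated and autophosphorylated RIPK1 (pS166) quantified in lysates. Percent change from baseline was summarised descriptively as median (Q1–Q3) by dose group and timepoint.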

[7] = Plasma PK, PK‐CSF; format: in vivo, human; conditions: for CL/F, geometric mean (%CV): after breakfast; for Vd/F: both, human, plasma, oral
Outline: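 Open‑label part: single oral 10 or 40 mg dose given about 30 min after breakfast. Plasma was collected predose and at 10 postdose times, one of them coinciding with lumbar‑puncture CSF sampling. Drug was quantified by validated HPLC‑MS (LLOQ 1 ng/mL). CL/F and Vz/F were derived from plasma concentration‑time data and summarised per dose group.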

[8] = molecular target: T1, RIPK1; experiment: In vitro inhibition of RIPK1 activity in human PBMCs; format: cell-based
[9] = Safety, TEAEs, SAD; format: in vivo, human
Outline: as §1

[10] = system: CYP3A4; experiment: Plasma 4β‐hydroxycholesterol day 14/day 1 ratio; format: in vivo, human; conditions: repeated doses up to 20 mg b.i.d.
Outline: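 MAD healthy adults received oral capsules (10 or 20 mg q.d., 15 or 20 mg b.i.d.; fasted) or placebo for 14 days. Plasma 4β‑hydroxycholesterol was measured predose on day 1 and day 14, and day 14/day 1 ratios were calculated. Geometric mean of the log‑transformed ratio with 90% CI was obtained by analysis of covariance, per dose group and overall.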

[11] = molecular target: T1, RIPK1; experiment: In vitro inhibition of RIPK1 activity in iPSC‐derived microglia; format: cell-based
[12] = Safety, TEAEs, MAD; format: in vivo, human
Outline: as §1

[13] = both, human, plasma, oral, 10 mg
[14] = both, human, plasma, oral, 20 mg
[15] = both, human, plasma, oral, 30 mg
[16] = both, human, plasma, oral, 40 mg

## CC(C)(C(=O)N1CCOc2c(C#N)cncc2C1)C(F)F [SAR443820]
[1]; PK-CSF 10 mg (n = 6)
  Any TEAE, n (%): 4 (66.7) n (%)
  Any grade ≥3 TEAE, n (%): 0 n (%)
  Any treatment‐emergent AESI, n (%): 1 (16.7) n (%)
  Any treatment‐emergent SAE, n (%): 0 n (%)
[1]; PK-CSF 40 mg (n = 6)
  Any TEAE, n (%): 6 (100.0) n (%)
  Any grade ≥3 TEAE, n (%): 1 (16.7) n (%)
  Any treatment‐emergent AESI, n (%): 0 n (%)
  Any treatment‐emergent SAE, n (%): 1 (16.7) n (%)
[1]; day 2
  ALT increase (AESI), one participant: 1.5 ULN
[1]; day 7 (end‐of‐study visit)
  ALT increase (AESI), one participant: 2.4 ULN
[2]; 48 h post last dosing
  pS166‐RIPK1 inhibition in PBMC lysates: less inhibition of RIPK1 phosphorylation
[2]; day 14, up to 24 h post last morning dosing
  pS166‐RIPK1 inhibition in PBMC lysates: greater than 80%
[3]; MAD 10 mg q.d., day 14
  CLss/F, geometric mean (%CV): 7.08 (25.9) L/h
[3]; MAD 15 mg b.i.d., day 14
  CLss/F, geometric mean (%CV): 9.16 (30.0) L/h
[3]; MAD 20 mg b.i.d., day 14
  CLss/F, geometric mean (%CV): 9.27 (24.9) L/h
[3]; MAD 20 mg q.d., day 14
  CLss/F, geometric mean (%CV): 9.40 (22.2) L/h
[3]; b.i.d. cohorts, day 14 vs day 1
  Overall accumulation, C max and AUCtau: around 1.5 fold
[3]; both, human, plasma, oral, 10 mg, C max, geometric mean (%CV), MAD 10 mg q.d., day 14
  Cmax: 158 ng/mL
[3]; both, human, plasma, oral, 10 mg, geometric mean (%CV), MAD 10 mg q.d., day 14
  half-life: 8.87 h
[3]; both, human, plasma, oral, 10 mg, MAD 10 mg q.d., day 14
  Tmax: 1 h
[3]; both, human, plasma, oral, 15 mg, geometric mean (%CV), MAD 15 mg b.i.d., day 14
  half-life: 7.21 h
[3]; both, human, plasma, oral, 15 mg, MAD 15 mg b.i.d., day 1
  Tmax: 1 h
[3]; both, human, plasma, oral, 15 mg, MAD 15 mg b.i.d., day 14
  Tmax: 1 h
[3]; both, human, plasma, oral, 20 mg, geometric mean (%CV), MAD 20 mg b.i.d., day 14
  half-life: 7.37 h
[3]; both, human, plasma, oral, 20 mg, geometric mean (%CV), MAD 20 mg q.d., day 14
  half-life: 8.53 h
[3]; both, human, plasma, oral, 20 mg, MAD 20 mg b.i.d., day 14
  Tmax: 1 h
[3]; both, human, plasma, oral, 20 mg, MAD 20 mg q.d., day 14
  Tmax: 2 h
[4]; all study parts
  Most common AEs: dizziness (SAD) and headache (PK‐CSF and MAD)
[4]; healthy participants, single doses up to 40 mg, repeated doses up to 20 mg b.i.d. for 14 days
  Overall tolerability: generally safe and well‐tolerated
[5]; SAD 10 mg single dose
  CL/F, geometric mean (%CV): 8.56 (37.8) L/h
[5]; SAD 20 mg single dose
  CL/F, geometric mean (%CV): 8.28 (21.4) L/h
[5]; SAD 30 mg single dose
  CL/F, geometric mean (%CV): 12.3 (44.7) L/h
[5]; SAD 40 mg single dose
  CL/F, geometric mean (%CV): 7.72 (36.1) L/h
[5]; SAD between 10 mg and 40 mg
  Dose proportionality of exposure: no major deviation from dose proportionality
[5]; both, human, plasma, oral
  Tmax: 1 to 1.5 h
  half-life: 5.7 to 8 h
[5]; [13]
  AUC(0-t): 1120 ng·h/mL
  Vd/F: 98.4 L
  half-life: 7.97 h
[5]; [14]
  Cmax: 241 ng/mL
  Tmax: 1.5 h
  Vd/F: 89.4 L
  half-life: 7.48 h
[5]; [15]
  Tmax: 1 h
  Vd/F: 101 L
  half-life: 5.7 h
[5]; [16]
  Tmax: 1.5 h
  Vd/F: 70.1 L
  half-life: 6.29 h
[6]
  Median pS166‐RIPK1 inhibition in PBMC lysates: greater than 80%
[7]; PK‐CSF 10 mg single dose
  CL/F, geometric mean (%CV): 7.27 (29.7) L/h
[7]; PK‐CSF 40 mg single dose
  CL/F, geometric mean (%CV): 8.43 (34.2) L/h
[7]; 10 mg
  Vd/F: 83.6 L
[7]; 40 mg
  Vd/F: 97.7 L
[7]; capsule in fed conditions vs fasted
  Food effect on absorption: no evidence that the extent of absorption was impacted by food
[8]
  IC50: 3.16 nM
[9]; SAD 10 mg (n = 6)
  Any TEAE, n (%): 2 (33.3) n (%)
  Any grade ≥3 TEAE, n (%): 0 n (%)
  Any treatment‐emergent AESI, n (%): 0 n (%)
  Any treatment‐emergent SAE, n (%): 0 n (%)
[9]; SAD 20 mg (n = 6)
  Any TEAE, n (%): 1 (16.7) n (%)
  Any grade ≥3 TEAE, n (%): 0 n (%)
  Any treatment‐emergent AESI, n (%): 0 n (%)
  Any treatment‐emergent SAE, n (%): 0 n (%)
[9]; SAD 30 mg (n = 6)
  Any TEAE, n (%): 3 (50.0) n (%)
  Any grade ≥3 TEAE, n (%): 0 n (%)
  Any treatment‐emergent AESI, n (%): 0 n (%)
  Any treatment‐emergent SAE, n (%): 0 n (%)
[9]; SAD 40 mg (n = 6)
  Any TEAE, n (%): 3 (50.0) n (%)
  Any grade ≥3 TEAE, n (%): 0 n (%)
  Any treatment‐emergent AESI, n (%): 0 n (%)
  Any treatment‐emergent SAE, n (%): 0 n (%)
[10]
  Potential for CYP3A4 induction: no potential for CYP3A4 induction
[11]
  IC50: 1.6 nM
[12]; MAD 10 mg QD (n = 8)
  Any TEAE, n (%): 4 (50.0) n (%)
  Any grade ≥3 TEAE, n (%): 0 n (%)
  Any treatment‐emergent AESI, n (%): 0 n (%)
  Any treatment‐emergent SAE, n (%): 0 n (%)
[12]; MAD 15 mg BID (n = 8)
  Any TEAE, n (%): 6 (75.0) n (%)
  Any grade ≥3 TEAE, n (%): 0 n (%)
  Any treatment‐emergent AESI, n (%): 1 (12.5) n (%)
  Any treatment‐emergent SAE, n (%): 0 n (%)
[12]; MAD 15 mg b.i.d.
  Concomitant AST increase, one participant: 1.43 ULN
[12]; MAD 15 mg b.i.d., day 9
  ALT increase (AESI), one participant: 2.29 ULN
[12]; MAD 15 mg b.i.d., day 15 (24 h post last dosing)
  ALT increase (AESI), one participant: 2.71 ULN
[12]; MAD 20 mg BID (n = 8)
  Any TEAE, n (%): 4 (50.0) n (%)
  Any grade ≥3 TEAE, n (%): 0 n (%)
  Any treatment‐emergent AESI, n (%): 0 n (%)
  Any treatment‐emergent SAE, n (%): 0 n (%)
[12]; MAD 20 mg QD (n = 8)
  Any TEAE, n (%): 3 (37.5) n (%)
  Any grade ≥3 TEAE, n (%): 0 n (%)
  Any treatment‐emergent AESI, n (%): 0 n (%)
  Any treatment‐emergent SAE, n (%): 0 n (%)
